What all share (assay type): functional
Experiment [1] is described as follows: Antifungal activity against Candida tropicalis bloodstream isolates by broth microdilution method. The method in brief:
(§1)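 CLSI M27-A2 broth microdilution in RPMI 1640 buffered to pH 7.0 with 0.165 M MOPS. Consecutive blood-culture isolates were subcultured at least twice on Sabouraud dextrose agar. Final inoculum was 0.5 × 103 to 2.5 × 10^3 cells/ml against twofold drug dilutions, incubated in air at 35°C for 24–48 h. MIC was read visually as no growth or ≥50% growth reduction versus drug-free control, depending on agent.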
On the technique in general: In broth dilution the organism is exposed to a series of concentrations in liquid medium.

Another experiment has as its system Candida. The experiment is described as follows: Antifungal activity against Candida sp. bloodstream isolates by broth microdilution method. A digest of the protocol:
as §1

The subject of another experiment is Candida albicans. Description: Antifungal activity against Candida albicans bloodstream isolates by broth microdilution method. The method in brief: as §1
The test system of the next experiment is Candida parapsilosis. Description: Antifungal activity against Candida parapsilosis bloodstream isolates by broth microdilution method. Particulars: Lodderomyces parapsilosis. The method in brief: as §1
The next experiment relates to Nakaseomyces glabratus. The experiment is described as follows: Antifungal activity against Candida glabrata bloodstream isolates by broth microdilution method. The method in brief:
as §1

The test system of another experiment is Pichia kudriavzevii. Description: Antifungal activity against Candida krusei bloodstream isolates by broth microdilution method. The method in brief:
as §1

Molecules are shown by their SMILES. ≈ marks a conversion by molar mass, not a printed value.

As for `Nc1nc(=O)[nH]cc1F` [FLUCYTOSINE], the MIC50 in experiment [1] came out at 0.125 µg/mL (≈ 0.968 µM); with Candida, 0.063 µg/mL (≈ 0.488 µM); against Candida albicans, 0.125 µg/mL (≈ 0.968 µM); in the experiment on Candida parapsilosis it was 0.125 µg/mL (≈ 0.968 µM); in the experiment on Nakaseomyces glabratus it was 0.063 µg/mL (≈ 0.488 µM); against Pichia kudriavzevii, 16 µg/mL (≈ 124 µM). Besides, the MIC90 in experiment [1] was determined as 128 µg/mL (≈ 992 µM); with Candida it was 2 µg/mL (≈ 15.5 µM); against Candida albicans, 0.25 µg/mL (≈ 1.94 µM); with Candida parapsilosis, 0.125 µg/mL (≈ 0.968 µM); against Nakaseomyces glabratus it was 0.063 µg/mL (≈ 0.488 µM); against Pichia kudriavzevii, 16 µg/mL (≈ 124 µM).
`CCC(C)n1ncn(-c2ccc(N3CCN(c4ccc(OCC5COC(Cn6cncn6)(c6ccc(Cl)cc6Cl)O5)cc4)CC3)cc2)c1=O` (stereo not given) [ITRACONAZOLE]: the MIC50 was 0.031 µg/mL (≈ 0.0439 µM) in experiment [1]; 0.016 µg/mL (≈ 0.0227 µM) with Candida; 0.008 µg/mL (≈ 0.0113 µM) in the experiment on Candida albicans; 0.016 µg/mL (≈ 0.0227 µM) against Candida parapsilosis; 0.5 µg/mL (≈ 0.709 µM) in the experiment on Nakaseomyces glabratus; 0.5 µg/mL (≈ 0.709 µM) in the experiment with Pichia kudriavzevii. Further, the MIC90 was 0.031 µg/mL (≈ 0.0439 µM) in experiment [1]; 0.25 µg/mL (≈ 0.354 µM) in the experiment on Candida; 0.016 µg/mL (≈ 0.0227 µM) against Candida albicans; 0.063 µg/mL (≈ 0.0893 µM) in the experiment on Candida parapsilosis; 1 µg/mL (≈ 1.42 µM) with Nakaseomyces glabratus; 0.5 µg/mL (≈ 0.709 µM) in the experiment with Pichia kudriavzevii.
Regarding `C[C@@H]1[C@H](O)[C@@H](C)/C=C/C=C/C=C/C=C/C=C/C=C/C=C/[C@H](O[C@@H]2O[C@H](C)[C@@H](O)[C@H](N)[C@@H]2O)C[C@@H]2O[C@](O)(C[C@@H](O)C[C@@H](O)[C@H](O)CC[C@@H](O)C[C@@H](O)CC(=O)O[C@H]1C)C[C@H](O)[C@H]2C(=O)O` (stereo in doubt) [AMPHOTERICIN B], the MIC50 in experiment [1] amounted to 0.5 µg/mL (≈ 0.541 µM); in the experiment with Candida, 0.25 µg/mL (≈ 0.271 µM); in the experiment on Candida albicans, 0.25 µg/mL (≈ 0.271 µM); against Candida parapsilosis, 0.25 µg/mL (≈ 0.271 µM); with Nakaseomyces glabratus it was 0.5 µg/mL (≈ 0.541 µM); in the experiment on Pichia kudriavzevii, 0.5 µg/mL (≈ 0.541 µM). Besides, the MIC90 (in experiment [1]; against Candida; in the experiment with Candida albicans; against Candida parapsilosis; against Nakaseomyces glabratus; against Pichia kudriavzevii) was 0.5 µg/mL (≈ 0.541 µM) throughout.
With `C[C@@H](c1ncncc1F)[C@](O)(Cn1cncn1)c1ccc(F)cc1F` [VORICONAZOLE], the MIC50 in experiment [1] amounted to 0.063 µg/mL (≈ 0.18 µM); with Candida, 0.031 µg/mL (≈ 0.0887 µM); against Candida albicans, 0.016 µg/mL (≈ 0.0458 µM); in the experiment on Candida parapsilosis, 0.031 µg/mL (≈ 0.0887 µM); against Nakaseomyces glabratus, 0.5 µg/mL (≈ 1.43 µM); in the experiment with Pichia kudriavzevii, 0.5 µg/mL (≈ 1.43 µM). Moreover, the MIC90 stood at 0.125 µg/mL (≈ 0.358 µM) in experiment [1]; 0.5 µg/mL (≈ 1.43 µM) in the experiment on Candida; 0.031 µg/mL (≈ 0.0887 µM) with Candida albicans; 0.125 µg/mL (≈ 0.358 µM) in the experiment with Candida parapsilosis; 2 µg/mL (≈ 5.73 µM) against Nakaseomyces glabratus; 1 µg/mL (≈ 2.86 µM) in the experiment on Pichia kudriavzevii.
`C[C@@H](c1nc(-c2ccc(C#N)cc2)cs1)[C@](O)(Cn1cncn1)c1cc(F)ccc1F` [ISAVUCONAZOLE]: the MIC50 in experiment [1] came to 0.031 µg/mL (≈ 0.0709 µM); in the experiment with Candida, 0.016 µg/mL (≈ 0.0366 µM); against Candida albicans, 0.002 µg/mL (≈ 0.00457 µM); with Candida parapsilosis, 0.016 µg/mL (≈ 0.0366 µM); in the experiment with Nakaseomyces glabratus, 0.25 µg/mL (≈ 0.571 µM); against Pichia kudriavzevii it was 0.5 µg/mL (≈ 1.14 µM). Besides, the MIC90 in experiment [1] was 0.063 µg/mL (≈ 0.144 µM); in the experiment on Candida it was 0.5 µg/mL (≈ 1.14 µM); in the experiment on Candida albicans it was 0.004 µg/mL (≈ 0.00914 µM); with Candida parapsilosis, 0.031 µg/mL (≈ 0.0709 µM); with Nakaseomyces glabratus, 0.5 µg/mL (≈ 1.14 µM); in the experiment on Pichia kudriavzevii, 0.5 µg/mL (≈ 1.14 µM).
Turning to `OC(Cn1cncn1)(Cn1cncn1)c1ccc(F)cc1F` [FLUCONAZOLE], the MIC50 was 1 µg/mL (≈ 3.27 µM) in experiment [1]; 1 µg/mL (≈ 3.27 µM) against Candida; 0.5 µg/mL (≈ 1.63 µM) against Candida albicans; 1 µg/mL (≈ 3.27 µM) in the experiment on Candida parapsilosis; 32 µg/mL (≈ 104 µM) in the experiment on Pichia kudriavzevii. The MIC90 was found to be 1 µg/mL (≈ 3.27 µM) in experiment [1]; 16 µg/mL (≈ 52.2 µM) with Candida; 1 µg/mL (≈ 3.27 µM) with Candida albicans; 2 µg/mL (≈ 6.53 µM) against Candida parapsilosis; 64 µg/mL (≈ 209 µM) against Pichia kudriavzevii.

In general, MIC50 refers to an inhibitory concentration at the 50% level, which refers to growth in some studies and to a panel of isolates in others. The low end stands for greater potency, the high end for weaker potency. For orientation: MIC90 means an inhibitory concentration at the 90% level, which refers to growth in some studies and to a panel of isolates in others. Read a high MIC90 as weaker potency.

Values taken from ChEMBL document CHEMBL1143845, “In vitro activities of isavuconazole and other antifungal agents against Candida bloodstream isolates” (2007).
